PMC10205775 (Saudi Pharmaceutical Journal : SPJ, 2023)
Several values for one entry are separate records, joined by “and”; a condition that tells them apart may be missing. Equal values may be shown once.

Tests used:
[1] = system: HepG2, MCF-7, MDA-MB-231 and HeLa; experiment: MTT antiproliferative assay, all tested cell lines; assay type: cell-based; conditions: Homo sapiens, read-out: IC50 values against all tested cell lines (range)
HepG2 = experiment: MTT antiproliferative assay, HepG2; assay type: cell-based; conditions: Homo sapiens, HepG2, read-out: In vitro Cytotoxicity IC50 HepG2
MCF-7 = experiment: MTT antiproliferative assay, MCF-7; conditions: Homo sapiens, MCF7, read-out: In vitro Cytotoxicity IC50 MCF-7
HeLa = experiment: MTT antiproliferative assay, HeLa; conditions: Homo sapiens, read-out: In vitro Cytotoxicity IC50 HeLa
MDA-MB-231 = experiment: MTT antiproliferative assay, MDA-MB-231; assay type: cell-based; conditions: Homo sapiens, MDA-MB-231, read-out: In vitro Cytotoxicity IC50 MDA-MB-231
HepG2 cells [2] = experiment: Cell cycle distribution by flow cytometry; assay type: cell-based, human; conditions: 8.39 μM of compound 7, 24 h
CDK2 = CDK2 (Homo sapiens, UniProt P24941); experiment: In vitro protein kinase assay, CDK2; assay type: biochemical
VEGFR2 = VEGFR2 (Homo sapiens, UniProt P35968); experiment: In vitro protein kinase assay, VEGFR2; assay type: biochemical
Sequence of VEGFR2 (P35968 20-1356): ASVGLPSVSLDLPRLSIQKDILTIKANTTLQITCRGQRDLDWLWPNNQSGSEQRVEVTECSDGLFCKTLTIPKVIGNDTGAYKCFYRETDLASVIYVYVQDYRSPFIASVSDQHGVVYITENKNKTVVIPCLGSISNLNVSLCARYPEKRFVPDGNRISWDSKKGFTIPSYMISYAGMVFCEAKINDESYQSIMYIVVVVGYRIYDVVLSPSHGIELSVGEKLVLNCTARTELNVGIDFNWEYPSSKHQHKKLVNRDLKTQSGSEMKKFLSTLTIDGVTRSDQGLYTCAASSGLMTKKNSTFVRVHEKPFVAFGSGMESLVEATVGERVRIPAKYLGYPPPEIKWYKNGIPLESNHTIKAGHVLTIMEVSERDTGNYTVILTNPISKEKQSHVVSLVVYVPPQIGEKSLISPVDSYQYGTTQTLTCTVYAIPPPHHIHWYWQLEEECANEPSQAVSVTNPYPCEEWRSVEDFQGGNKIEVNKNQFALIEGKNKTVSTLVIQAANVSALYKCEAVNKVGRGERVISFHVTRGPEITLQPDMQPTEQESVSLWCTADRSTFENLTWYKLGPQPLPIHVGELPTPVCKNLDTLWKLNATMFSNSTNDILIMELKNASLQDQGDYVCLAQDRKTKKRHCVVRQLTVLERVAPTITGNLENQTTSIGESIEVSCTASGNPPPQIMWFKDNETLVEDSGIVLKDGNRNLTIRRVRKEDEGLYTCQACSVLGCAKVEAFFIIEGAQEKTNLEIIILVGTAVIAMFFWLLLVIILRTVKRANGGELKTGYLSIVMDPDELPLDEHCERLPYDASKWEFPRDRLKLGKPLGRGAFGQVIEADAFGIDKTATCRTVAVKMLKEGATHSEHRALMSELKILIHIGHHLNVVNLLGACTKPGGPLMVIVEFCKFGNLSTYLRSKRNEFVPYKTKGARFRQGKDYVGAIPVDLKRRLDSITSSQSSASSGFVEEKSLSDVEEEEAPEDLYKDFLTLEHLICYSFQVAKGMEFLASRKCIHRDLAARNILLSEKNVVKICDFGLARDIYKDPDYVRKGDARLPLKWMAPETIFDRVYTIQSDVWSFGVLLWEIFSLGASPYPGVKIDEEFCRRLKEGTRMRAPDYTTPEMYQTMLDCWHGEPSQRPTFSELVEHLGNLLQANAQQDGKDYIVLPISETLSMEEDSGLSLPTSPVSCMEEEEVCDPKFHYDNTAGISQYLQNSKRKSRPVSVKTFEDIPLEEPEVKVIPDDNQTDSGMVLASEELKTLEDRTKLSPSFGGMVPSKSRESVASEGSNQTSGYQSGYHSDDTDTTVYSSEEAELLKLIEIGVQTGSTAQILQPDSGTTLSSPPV

Her2 = Her2 (Homo sapiens, UniProt P04626); experiment: In vitro protein kinase assay, Her2; assay type: biochemical
Sequence of Her2 (P04626 23-1255): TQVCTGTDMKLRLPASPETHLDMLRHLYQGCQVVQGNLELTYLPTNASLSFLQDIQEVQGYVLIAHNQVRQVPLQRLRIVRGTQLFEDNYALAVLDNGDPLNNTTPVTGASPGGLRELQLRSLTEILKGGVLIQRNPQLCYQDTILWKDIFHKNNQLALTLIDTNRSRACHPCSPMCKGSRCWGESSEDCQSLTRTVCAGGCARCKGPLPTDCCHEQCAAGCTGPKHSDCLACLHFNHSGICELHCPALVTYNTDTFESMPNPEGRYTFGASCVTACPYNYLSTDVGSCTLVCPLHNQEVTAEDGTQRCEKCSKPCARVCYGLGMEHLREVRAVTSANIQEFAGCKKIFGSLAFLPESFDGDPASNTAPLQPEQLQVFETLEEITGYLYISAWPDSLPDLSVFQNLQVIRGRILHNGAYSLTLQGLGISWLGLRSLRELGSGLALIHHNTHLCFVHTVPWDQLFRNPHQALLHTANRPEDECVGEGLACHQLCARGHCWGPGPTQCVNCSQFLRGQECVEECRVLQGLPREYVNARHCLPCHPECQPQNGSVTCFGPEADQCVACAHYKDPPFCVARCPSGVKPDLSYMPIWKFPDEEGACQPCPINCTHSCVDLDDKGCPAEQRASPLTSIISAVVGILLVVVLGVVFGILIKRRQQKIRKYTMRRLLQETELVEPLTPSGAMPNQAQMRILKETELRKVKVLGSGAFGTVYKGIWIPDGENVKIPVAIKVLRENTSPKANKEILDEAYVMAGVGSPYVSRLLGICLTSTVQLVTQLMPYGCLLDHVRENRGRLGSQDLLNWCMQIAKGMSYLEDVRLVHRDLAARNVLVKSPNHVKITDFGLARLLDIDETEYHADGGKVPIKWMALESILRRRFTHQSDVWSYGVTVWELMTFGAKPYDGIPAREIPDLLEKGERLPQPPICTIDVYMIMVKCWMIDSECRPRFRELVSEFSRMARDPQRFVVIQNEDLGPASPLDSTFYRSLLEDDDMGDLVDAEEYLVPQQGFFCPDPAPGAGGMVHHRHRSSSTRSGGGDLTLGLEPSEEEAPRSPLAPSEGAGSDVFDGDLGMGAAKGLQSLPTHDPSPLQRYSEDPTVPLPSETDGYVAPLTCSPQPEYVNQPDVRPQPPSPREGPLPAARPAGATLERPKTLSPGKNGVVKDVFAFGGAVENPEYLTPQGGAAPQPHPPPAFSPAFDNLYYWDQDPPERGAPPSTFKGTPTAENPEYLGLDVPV

Caspase 9 = experiment: Apoptotic protein expression, Caspase 9; assay type: cell-based, human; conditions: HepG2 cells, 8.39 μM of compound 7, 24 h; control = 1
Outline: (§1)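 HepG2 cells were incubated with 8.39 μM test compound for 24 h. Apoptotic protein levels were measured by a previously reported method. Expression was normalised to β-actin and given as fold change versus untreated HepG2 cells, which were set to 1. Values are means of three experiments.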

HepG2 cells [3] = experiment: Annexin-V/propidium iodide double staining apoptosis assay; assay type: cell-based, human; conditions: 24 h incubation
Caspase 3 = experiment: Apoptotic protein expression, Caspase 3; assay type: cell-based, human; conditions: HepG2 cells, 8.39 μM of compound 7, 24 h; control = 1
Outline: as §1

EGFR = EGFR (Homo sapiens, UniProt P00533); experiment: In vitro protein kinase assay, EGFR; assay type: biochemical
Sequence of EGFR (P00533 25-1210): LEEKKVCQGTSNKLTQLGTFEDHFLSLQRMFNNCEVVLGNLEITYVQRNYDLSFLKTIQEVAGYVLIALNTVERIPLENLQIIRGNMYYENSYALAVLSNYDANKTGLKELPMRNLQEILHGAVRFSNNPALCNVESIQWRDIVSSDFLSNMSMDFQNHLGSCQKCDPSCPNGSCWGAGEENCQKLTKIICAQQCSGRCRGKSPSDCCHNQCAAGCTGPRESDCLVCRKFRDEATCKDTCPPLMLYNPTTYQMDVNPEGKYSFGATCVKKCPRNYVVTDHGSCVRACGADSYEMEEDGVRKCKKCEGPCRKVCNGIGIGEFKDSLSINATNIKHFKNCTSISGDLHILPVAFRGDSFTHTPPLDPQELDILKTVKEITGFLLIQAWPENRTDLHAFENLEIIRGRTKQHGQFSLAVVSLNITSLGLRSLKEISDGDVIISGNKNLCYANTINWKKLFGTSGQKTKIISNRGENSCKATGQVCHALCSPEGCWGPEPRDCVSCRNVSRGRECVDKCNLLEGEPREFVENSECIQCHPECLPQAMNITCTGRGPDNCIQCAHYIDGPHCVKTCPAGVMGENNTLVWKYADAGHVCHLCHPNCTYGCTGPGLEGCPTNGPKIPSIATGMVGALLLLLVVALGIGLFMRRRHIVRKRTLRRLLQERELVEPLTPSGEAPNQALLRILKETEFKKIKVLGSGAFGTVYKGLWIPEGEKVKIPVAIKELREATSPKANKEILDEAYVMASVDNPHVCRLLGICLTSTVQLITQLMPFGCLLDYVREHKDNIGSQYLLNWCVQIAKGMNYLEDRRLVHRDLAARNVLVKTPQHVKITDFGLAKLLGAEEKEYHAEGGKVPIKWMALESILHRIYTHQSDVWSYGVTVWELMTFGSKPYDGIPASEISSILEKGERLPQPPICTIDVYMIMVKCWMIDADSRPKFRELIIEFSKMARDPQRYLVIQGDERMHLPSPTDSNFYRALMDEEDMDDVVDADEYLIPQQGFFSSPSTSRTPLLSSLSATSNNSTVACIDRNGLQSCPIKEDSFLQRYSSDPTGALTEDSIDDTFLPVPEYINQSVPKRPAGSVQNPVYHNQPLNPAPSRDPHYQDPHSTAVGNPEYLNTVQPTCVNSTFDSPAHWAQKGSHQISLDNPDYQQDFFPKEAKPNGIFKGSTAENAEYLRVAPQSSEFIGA

| SMILES | IC50 (HepG2) [µM] | IC50 (MCF-7) [µM] | IC50 (HeLa) [µM] | IC50 (MDA-MB-231) [µM] | further results |
| --- | --- | --- | --- | --- | --- |
| O=C1Nc2ccccc2C1=NNc1ncnc2[nH]ccc12 [Compound 3, 3-(2-(7H-pyrrolo[2,3-d]pyrimidin-4-yl)hydrazineylidene)indolin-2-one] | 19.1 ± 1.4 | 14.2 ± 1.2 | 9.86 ± 0.7 | 7.86 ± 0.6 | IC50 [1]: 7.86 to 27.6 µM |
| O=C1Nc2ccc(Cl)cc2C1=NNc1ncnc2[nH]ccc12 [Compound 4, 3-(2-(7H-pyrrolo[2,3-d]pyrimidin-4-yl)hydrazineylidene)-5-chloroindolin-2-one] | 28.4 ± 2.1 | 33.9 ± 2.2 | 24.2 ± 1.8 | 21.1 ± 1.8 | – |
| O=C1Nc2ccc(F)cc2C1=NNc1ncnc2[nH]ccc12 [Compound 5, 3-(2-(7H-pyrrolo[2,3-d]pyrimidin-4-yl)hydrazineylidene)-5-fluoroindolin-2-one] | 37.3 ± 2.5 | 41.6 ± 2.6 | 29.1 ± 2 | 32.5 ± 2.1 | – |
| Cc1ccc2c(c1)C(=NNc1ncnc3[nH]ccc13)C(=O)N2 [Compound 6, 3-(2-(7H-pyrrolo[2,3-d]pyrimidin-4-yl)hydrazineylidene)-5-methylindolin-2-one] | 11.7 ± 0.9 | 27.6 ± 2 | 19.8 ± 1.3 | 15.2 ± 1.1 | IC50 [1]: 7.86 to 27.6 µM |
| COc1ccc2c(c1)C(=NNc1ncnc3[nH]ccc13)C(=O)N2 [Compound 7, 3-(2-(7H-pyrrolo[2,3-d]pyrimidin-4-yl)hydrazineylidene)-5-methoxyindolin-2-one] | 8.39 ± 0.7 | 9.08 ± 0.7 | 6.37 ± 0.3 | 5.28 ± 0.3 | DNA content (%) %G1 (HepG2 cells [2]): 54.22%; DNA content (%) %G2/M (HepG2 cells [2]): 11.02%; DNA content (%) %S (HepG2 cells [2]): 34.76%; DNA content (%) %Sub–G1 (HepG2 cells [2]): 32.34%; increase of the DNA in the sub-G1 compared to untreated cells (HepG2 cells [2]): 17 fold; IC50 (CDK2): 0.302 ± 0.016 µM; IC50 (VEGFR2): 0.224 ± 0.012 µM; IC50 (Her2): 0.157 ± 0.022 µM; Folds of gene expression (Normalized to β-actin) Caspase 9 (Caspase 9): 3.3 fold and 3.295 fold; Apoptosis Early (HepG2 cells [3]): 9.91%; Apoptosis Late (HepG2 cells [3]): 15.92%; Apoptosis Total (HepG2 cells [3]): 32.34%; Necrosis (HepG2 cells [3]): 6.51%; Folds of gene expression (Normalized to β-actin) Caspase 3 (Caspase 3): 5.42 fold and 5.421 fold; IC50 (EGFR): 0.166 ± 0.01 µM |
| O=C1Nc2ccc([N+](=O)[O-])cc2C1=NNc1ncnc2[nH]ccc12 [Compound 8, 3-(2-(7H-pyrrolo[2,3-d]pyrimidin-4-yl)hydrazineylidene)-5-nitroindolin-2-one] | 52.1 ± 2.9 | 48.5 ± 2.8 | 38 ± 2.2 | 36.9 ± 2.4 | – |
| COc1cccc2c1C(=O)c1c(O)c3c(c(O)c1C2=O)C[C@@](O)(C(=O)CO)C[C@@H]3O[C@H]1C[C@H](N)[C@H](O)[C@H](C)O1 [Doxorubicin, reference compound] | 4.5 ± 0.2 | – | – | – | – |
